Compound activity: PubChem, Johns Hopkins Ion Channel Center
TRPC6 act – activators of mouse TRPC6 channel; B-score at 10 µM; Q61143; HEK293-TRPC6 membrane potential dye fluorescence; stronger effect = higher value; 310,000 tested, 0.13% active; AID 2550;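 active = B-score of the integrated fluorescence ratio above library mean plus 3 SD, and starting fluorescence ratio within library mean plus 5 SD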;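 note: higher score means more depolarization so channel activation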
TRPC4 act – opens the mouse TRPC4 cation channel; Q9QUQ5; B-score at 10 µM; 310,000 tested, 0.49% active; AID 2237; HEK293 TRPC4beta/mu-opioid, Fluo4 calcium fluorescence; stronger effect = higher value;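 active = B-score above 5 SD of library B-scores, and initial fluorescence ratio not above library mean plus 5 SD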;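 note: positive B-score marks a calcium rise read as TRPC4 activation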
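Assay system: HEK293 stable line with TRPC4beta plus mu-opioid receptor; schedule: 45 min room-temperature Fluo4 loading, 110 s read; technique: kinetic Fluo4 calcium fluorescence; evaluation: integrated baseline-normalised fluorescence ratio, converted to per-well B score; controls: buffer (low) and maximal DAMGO (high)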
TRPC6 inhibitor – mouse TRPC6 channel inhibition; HEK293-TRPC6, membrane potential dye, ACh-evoked depolarization; stronger effect = lower value; B-score at 10 µM; 310,000 tested, 1.1% active;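 active = B-score under library mean minus 3 SD, initial fluorescence not abnormally high, positive integrated signal ratio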;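 note: B-score derived from integrated fluorescence ratio over the kinetic read; more negative B-score means stronger inhibition of depolarization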
TRPC4 PAM – allosteric potentiators of mouse TRPC4 channel; Q9QUQ5; AID 2227; 310,000 tested, 0.42% active; B-score at 10 µM; HEK293 TRPC4beta/mu-opioid, DAMGO EC20, Fluo-4 Ca2+ flux; stronger effect = higher value;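 active = B-score of calcium response area above 5 SD of library B-scores, with initial fluorescence ratio within 5 SD of library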
TRPC4 inh – blocks the mouse TRPC4 cation channel. Q9QUQ5. HEK293 TRPC4beta/mu-opioid, DAMGO-evoked Fluo4 calcium flux; stronger effect = lower value. B-score at 10 µM. 300,000 tested, 0.39% active. AID 2247;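 active = B-score over 3 SD under the library average, no early fluorescence shift, positive overall ratio signal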
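Assay system – HEK293 line stably carrying TRPC4beta and mu-opioid receptor · Doses – single dose · Detection – Fluo4 calcium-dye fluorescence, kinetic read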
Of the large screens only hits and unclear results are named; the others gave an inactive call. In the library only some 2.3% were active in any assay of this set; here they are far more common.

O=C(NC1CCCC1)c1cc2ccccc2o1	TRPC4 PAM 20
CCC(C)c1ccc(OCC(=O)Nc2ccc(CN3CCOCC3)cc2)cc1 (stereo not given)	none
CN1CCCC(OC(=O)c2cccc(Cl)c2)C1 (stereo not given)	TRPC4 act 45, TRPC4 PAM 12
CCOC(=O)[C@@H]1CCN(Cc2ccccc2)C[C@H]1c1ccccc1	TRPC4 inh -7
O=C(Nc1cccnc1)C(Cc1ccccc1)n1cccc1 (stereo not given)	none
O=C1CSC(c2cccc(F)c2)N1c1c(F)cccc1F (stereo not given)	none
CN(C)CC/C=C1\c2cc(Cl)ccc2Sc2cc(F)c(F)cc21	TRPC6 inhibitor -5.5
O=C(Cn1ccc2cc(S(=O)(=O)N3CCCC3)ccc21)NCc1ccco1	none
CCCc1cc(=O)[nH]c(SCC(=O)Nc2ccc(Br)cc2Br)n1	none
COc1ccc(C2CC(c3cccs3)=NN2C(=O)COC(=O)C2CCCCC2)cc1OC (stereo not given)	none
OCCN1CCN(Cc2cc(Br)cc(Br)c2O)CC1	TRPC4 act 176
CCOC(=O)C1(CCc2ccccc2)CCN(Cc2ccccn2)CC1	TRPC4 inh -8
CC(=O)Nc1ccc2sccc2c1	none
CSc1ccccc1OCc1cc(C(=O)N(Cc2nccn2C)C(C)C)no1	none
COc1ccc(CNc2nc(-c3cccnc3)nn2C(=O)C(C)C)cc1	TRPC4 inh -5
CCn1cc(CN2CCC(n3nccc3NC(=O)CCOc3ccccc3)CC2)c(C)n1	none
Cc1cc(C)c(NC2=NCC(=O)N2C2CCCCC2)c(C)c1	none
CCOC(=O)c1cc(C#N)c(Oc2ccc(F)cc2)nc1-c1ccccc1	TRPC4 inh -5
Oc1c(Br)cc(Br)cc1C=Nc1ccc2[nH]ncc2c1	TRPC4 inh -7
CCOCCOc1nc(C)cc(C)c1S(=O)(=O)c1ccccc1C	none
CCc1ccc2nc(N=C(N)N)nc(C)c2c1	TRPC4 inh -8
Fc1ccc(COc2ccccc2CNCc2ccncc2)cc1	none
CCN1CCN(c2ccc(S(=O)(=O)N3CCCCC3)cc2NC(=O)c2cccc(Cl)c2)CC1	TRPC4 act 45, TRPC4 PAM 18
Cc1[nH]c2ccc(C(=O)OC(C)C(=O)N(C)c3ccccc3)cc2c1C (stereo not given)	TRPC4 inh -7
CCN1CCN(CCC(=O)Nc2ccccc2OC)CC1	TRPC4 PAM 19
O=C(NNC(=S)NC(=O)c1ccc(Br)cc1)c1cccc([N+](=O)[O-])c1	none
CCCCCCCCn1ccc(=N)cc1	none
Cc1ccc(C(=O)NNC(=S)NC(=O)c2ccccc2)cc1	TRPC4 act 218
Cc1ccc(S(=O)(=O)NC(C(=O)Oc2cc3oc(=O)cc(C)c3cc2Cl)C(C)C)cc1 (stereo not given)	TRPC4 PAM 15
CC1CCN(CCc2nc3cc(NS(=O)(=O)c4ccc(F)cc4)ccc3n2C)CC1	TRPC4 PAM 15
COc1ccc(NC(=O)CN2C(=O)C(C)SC(C)C2=O)c(OC)c1 (stereo not given)	none
CN1CCN(S(=O)(=O)c2ccc(Cl)cc2)CC1	TRPC4 act 48
CCC1CCCCN1CCN1C(=O)C2C(C(=O)Nc3ccc(OC)cc3)C3C=CC2(O3)C1C(=O)NC1CCCCC1 (stereo not given)	TRPC4 inh -6
Clc1ccc(CN2CCN(c3ccccc3)CC2)cn1	none
CCOC(=O)C1CCN(c2nc3cc(OC)ccc3cc2C#N)CC1	none
O=C(Cc1cccc(F)c1F)NC1CCCN(Cc2ccc(Cl)cc2)C1 (stereo not given)	TRPC4 act 106
CCN(CC)CCCNC(=O)c1ccc2c(SCC(=O)O)c3c(nc2c1)CCC3	none
O=C(O)c1ccc(NC(=S)NC(=O)c2ccc(-c3ccccc3)cc2)cc1	TRPC4 inh -6
Cc1cccc(C(=O)OCC(=O)NN2C(=O)NC3(CCC(C)CC3)C2=O)c1O (stereo not given)	none
CCOC(=O)C1(CCOc2ccccc2)CCN(Cc2ccc(OC)c(O)c2)CC1	TRPC4 act 84
